Source: ChEMBL document CHEMBL2203231, “Nitric oxide donor doxorubicins accumulate into Doxorubicin-resistant human colon cancer cells inducing cytotoxicity” (ACS Med Chem Lett, 2011)
One block for each molecule: values may come before it. Calls of active or inactive are those of the source. The calls are words filed in the database; no cut-off is given here.

What was measured:
HT-29 [1] = assay: Inhibition of P-gp in doxorubicin-resistant human HT-29 cells assessed as nitration of tyrosine residues at 5 uM after 24 hrs by Western blot analysis; format: cell-based
In short: (§1)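 HT29-dx cells were treated for 24 h with 5 μM compound and lysed. Whole lysate was immunoprecipitated with a polyclonal anti-nitrotyrosine antibody, then Western blotted with anti-P-gp or anti-MRP3 antibody. Total transporter levels were checked before immunoprecipitation, with GAPDH as loading control. Representative of three experiments.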

[2] = target: T1, ATP-binding cassette sub-family C member 3 (Homo sapiens, UniProt O15438); assay: Inhibition of MRP3 in doxorubicin-resistant human HT-29 cells assessed as nitration of tyrosine residues at 5 uM after 24 hrs by Western blot analysis; format: cell-based; conditions: ht-29, 24 h; in short: as §1
HT-29 [3] = assay: Induction of nitrite production in doxorubicin-resistant human HT-29 cells at 5 uM by Griess method; format: functional, cell-based; conditions: TDE = time-dependent effect
In short: (§2)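 HT29-dx cells were incubated for 24 h with 5 μM compound, alone or with 100 μM PTIO or 10 μL/mL packed red blood cells as NO scavengers. Readouts were intracellular drug content, extracellular LDH activity and nitrite in the culture supernatant. Measured in duplicate, n = 3.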

HT-29 [4] = assay: Induction of nitrite production in doxorubicin-resistant human HT-29 cells after 24 hrs by Griess method; format: functional, cell-based
In short: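 HT29-dx cell monolayers were incubated for 24 h with 0.5, 1, 2.5, 5 or 25 μM compound. Nitrite in the culture medium was quantified by the Griess reaction. Data are means ± SD (n = 3) versus untreated cells.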

[5] = target: T1, ATP-binding cassette sub-family C member 3; assay: Inhibition of MRP3-mediated drug resistance in doxorubicin-resistant human HT-29 cells assessed as increase in extracellular LDH level at 5 uM after 24 hrs by spectrofluorometric analysis in presence of nitric oxide scavenger PTIO and RBCs; format: cell-based; conditions: ht-29, 24 h; in short: as §2
[6] = target: T1, ATP-binding cassette sub-family C member 3; assay: Inhibition of MRP3-mediated drug resistance in doxorubicin-resistant human HT-29 cells assessed as increase in extracellular LDH level at 5 uM after 24 hrs by spectrofluorometric analysis; format: cell-based; conditions: ht-29, 24 h; in short: as §2
[7] = target: T1, ATP-binding cassette sub-family C member 3; assay: Inhibition of MRP3-mediated drug resistance in doxorubicin-resistant human HT-29 cells assessed as increase in doxorubicin accumulation at 5 uM by spectrofluorometric analysis; format: cell-based; conditions: ht-29, 5 µM, TDE = time-dependent effect
[8] = target: T1, ATP-binding cassette sub-family C member 3; assay: Inhibition of MRP3-mediated drug resistance in doxorubicin-resistant human HT-29 cells assessed as increase in doxorubicin accumulation at 5 uM after 24 hrs by spectrofluorometric analysis in presence of nitric oxide scavenger PTIO and RBCs; format: cell-based; conditions: ht-29, 24 h; in short: as §2
[9] = target: T1, ATP-binding cassette sub-family C member 3; assay: Inhibition of MRP3-mediated drug resistance in doxorubicin-resistant human HT-29 cells assessed as increase in doxorubicin accumulation after 24 hrs by spectrofluorometric analysis; format: cell-based; conditions: ht-29, 24 h
[10] = target: ATP-dependent translocase ABCB1 (Homo sapiens, UniProt P08183); assay: Inhibition of P-gp in doxorubicin-resistant human HT-29 cells at 5 umol/L incubated for 24 hrs followed by compound wash out measured after 20 mins by Rhodamine 123 staining-based flow cytometry; format: cell-based; conditions: ht-29, 24 h, 5 µM
[11] = target: T1, ATP-binding cassette sub-family C member 3; assay: Inhibition of MRP3-mediated drug resistance in doxorubicin-resistant human HT-29 cells assessed as increase in doxorubicin accumulation at 5 umol/L co-administered with doxorubicin after 24 hrs by spectrofluorometric analysis; format: cell-based; conditions: ht-29, 24 h, 5 µM
[12] = target: T1, ATP-binding cassette sub-family C member 3; assay: Inhibition of MRP3-mediated drug resistance in doxorubicin-resistant human HT-29 cells assessed as increase in doxorubicin accumulation at 5 umol/L incubated for 24 hrs followed by compound wash out measured 24 hrs post doxorubicin administration by spectrofluorometric analysis; format: cell-based; conditions: ht-29, 24 h, 5 µM
HT-29 [13] = assay: Induction of nitrite production in doxorubicin-resistant human HT-29 cells at 5 uM after 1 to 24 hrs by Griess method; format: functional, cell-based
In short: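 In a time-course run, HT29-dx cells were exposed to 5 μM compound. Nitrite in the medium was measured by the Griess reaction at times between 1 and 24 h.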

[14] = target: T1, ATP-binding cassette sub-family C member 3; assay: Inhibition of MRP3-mediated drug resistance in doxorubicin-resistant human HT-29 cells assessed as increase in drug accumulation at 5 uM after 1 to 24 hrs by spectrofluorometric analysis; format: cell-based; conditions: ht-29, 5 µM
In short: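 Time course in HT29-dx cells with 5 μM drug over 1–24 h. Intracellular content was read by spectrofluorimetry of cell lysates.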

[15] = target: T1, ATP-binding cassette sub-family C member 3; assay: Inhibition of MRP3-mediated drug resistance in doxorubicin-resistant human HT-29 cells assessed as increase in drug accumulation at 25 uM after 24 hrs by spectrofluorometric analysis; format: cell-based; conditions: ht-29, 24 h
In short: (§3)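 HT29-dx cells in RPMI 1640 were incubated for 24 h with 0.5, 1, 2.5, 5 or 25 μM drug, then lysed. Intracellular drug was measured spectrofluorimetrically (excitation 475 nm, emission 553 nm). Data are means ± SD (n = 3) versus untreated cells.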

[16] = target: T1, ATP-binding cassette sub-family C member 3; assay: Inhibition of MRP3-mediated drug resistance in doxorubicin-resistant human HT-29 cells assessed as increase in drug accumulation at 0.5 to 5 uM after 24 hrs by spectrofluorometric analysis; format: cell-based; conditions: ht-29, 24 h; in short: as §3

T1 sequence (O15438 whole entry): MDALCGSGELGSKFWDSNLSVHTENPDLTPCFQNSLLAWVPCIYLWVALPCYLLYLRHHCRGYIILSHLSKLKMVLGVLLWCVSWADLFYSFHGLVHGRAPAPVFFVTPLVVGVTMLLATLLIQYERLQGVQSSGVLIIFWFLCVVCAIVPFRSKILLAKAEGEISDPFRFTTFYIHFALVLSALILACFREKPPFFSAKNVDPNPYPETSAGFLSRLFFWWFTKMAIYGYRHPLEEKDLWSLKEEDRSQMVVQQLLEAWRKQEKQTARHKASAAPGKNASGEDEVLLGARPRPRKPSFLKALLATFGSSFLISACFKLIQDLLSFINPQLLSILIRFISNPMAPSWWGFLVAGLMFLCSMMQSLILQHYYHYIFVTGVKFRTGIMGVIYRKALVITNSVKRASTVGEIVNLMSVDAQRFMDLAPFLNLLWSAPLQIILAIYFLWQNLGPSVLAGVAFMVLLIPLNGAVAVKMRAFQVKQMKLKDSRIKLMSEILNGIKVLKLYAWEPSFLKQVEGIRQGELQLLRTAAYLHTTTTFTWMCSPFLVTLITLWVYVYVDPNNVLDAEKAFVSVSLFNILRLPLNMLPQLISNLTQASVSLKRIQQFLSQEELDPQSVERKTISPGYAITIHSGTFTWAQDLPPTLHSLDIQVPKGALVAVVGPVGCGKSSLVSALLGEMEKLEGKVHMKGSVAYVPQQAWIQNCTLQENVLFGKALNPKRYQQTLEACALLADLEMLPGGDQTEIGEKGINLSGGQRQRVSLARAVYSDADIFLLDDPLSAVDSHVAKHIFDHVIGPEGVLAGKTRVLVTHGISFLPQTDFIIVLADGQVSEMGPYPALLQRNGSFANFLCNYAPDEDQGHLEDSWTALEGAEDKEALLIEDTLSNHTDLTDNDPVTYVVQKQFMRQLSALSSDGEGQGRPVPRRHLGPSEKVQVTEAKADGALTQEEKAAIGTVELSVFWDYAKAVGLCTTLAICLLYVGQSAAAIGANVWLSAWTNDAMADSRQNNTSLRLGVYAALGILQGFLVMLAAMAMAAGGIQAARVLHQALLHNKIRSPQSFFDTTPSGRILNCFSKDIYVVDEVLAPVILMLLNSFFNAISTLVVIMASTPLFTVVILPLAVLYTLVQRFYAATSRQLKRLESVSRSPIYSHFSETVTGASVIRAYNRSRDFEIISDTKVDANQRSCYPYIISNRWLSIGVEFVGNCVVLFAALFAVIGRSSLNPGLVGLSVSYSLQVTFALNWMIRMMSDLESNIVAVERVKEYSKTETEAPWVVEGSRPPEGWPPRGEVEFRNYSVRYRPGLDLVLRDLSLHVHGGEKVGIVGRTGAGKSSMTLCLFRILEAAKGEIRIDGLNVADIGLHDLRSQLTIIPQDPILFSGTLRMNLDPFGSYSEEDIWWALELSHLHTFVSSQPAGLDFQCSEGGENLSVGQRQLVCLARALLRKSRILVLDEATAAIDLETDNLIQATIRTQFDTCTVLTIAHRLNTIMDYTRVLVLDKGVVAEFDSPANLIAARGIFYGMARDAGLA
Sequence of ATP-dependent translocase ABCB1 (P08183 whole entry): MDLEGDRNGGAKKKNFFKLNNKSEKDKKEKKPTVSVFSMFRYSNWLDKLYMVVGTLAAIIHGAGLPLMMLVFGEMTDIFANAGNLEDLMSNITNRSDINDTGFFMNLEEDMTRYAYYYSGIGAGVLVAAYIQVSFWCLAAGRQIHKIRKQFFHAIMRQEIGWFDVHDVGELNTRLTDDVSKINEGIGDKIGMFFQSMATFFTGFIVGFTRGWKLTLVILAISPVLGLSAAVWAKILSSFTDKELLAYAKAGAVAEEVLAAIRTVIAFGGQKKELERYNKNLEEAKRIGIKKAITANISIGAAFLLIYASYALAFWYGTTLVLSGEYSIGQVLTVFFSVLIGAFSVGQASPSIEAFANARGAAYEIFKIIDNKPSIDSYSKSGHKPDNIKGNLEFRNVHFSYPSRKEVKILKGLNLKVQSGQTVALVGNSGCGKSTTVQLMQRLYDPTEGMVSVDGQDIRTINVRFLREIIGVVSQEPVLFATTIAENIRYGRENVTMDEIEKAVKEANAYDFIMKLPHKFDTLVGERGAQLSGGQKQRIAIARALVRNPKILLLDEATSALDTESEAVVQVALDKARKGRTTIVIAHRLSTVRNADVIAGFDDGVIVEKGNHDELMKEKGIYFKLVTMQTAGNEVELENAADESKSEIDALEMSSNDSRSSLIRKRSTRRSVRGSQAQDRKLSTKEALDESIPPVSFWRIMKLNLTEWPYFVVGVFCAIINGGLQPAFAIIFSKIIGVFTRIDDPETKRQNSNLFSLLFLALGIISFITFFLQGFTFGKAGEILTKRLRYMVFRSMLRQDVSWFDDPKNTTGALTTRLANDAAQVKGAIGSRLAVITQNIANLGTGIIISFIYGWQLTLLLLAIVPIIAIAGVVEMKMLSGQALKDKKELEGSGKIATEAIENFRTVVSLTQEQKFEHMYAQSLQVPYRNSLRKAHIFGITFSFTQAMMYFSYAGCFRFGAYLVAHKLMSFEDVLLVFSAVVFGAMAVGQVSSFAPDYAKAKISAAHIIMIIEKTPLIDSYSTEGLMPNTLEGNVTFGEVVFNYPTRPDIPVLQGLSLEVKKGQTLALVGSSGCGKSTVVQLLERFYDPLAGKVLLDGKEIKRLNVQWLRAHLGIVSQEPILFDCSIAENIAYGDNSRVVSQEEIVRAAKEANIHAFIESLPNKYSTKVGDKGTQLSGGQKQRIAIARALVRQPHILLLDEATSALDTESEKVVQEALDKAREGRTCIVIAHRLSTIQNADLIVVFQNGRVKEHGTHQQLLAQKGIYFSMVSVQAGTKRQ

SMILES: COc1cccc2c1C(=O)c1c(O)c3c(c(O)c1C2=O)C[C@@](O)(C(=O)COC(=O)CCOc1no[n+]([O-])c1S(=O)(=O)c1ccccc1)C[C@@H]3O[C@H]1C[C@H](N)[C@H](O)[C@H](C)O1.Cl
inhibition (HT-29 [1]): inactive | inhibition (INH) [2]: Active | Activity (HT-29 [3]): tde | Activity (HT-29 [4]): Dose-dependent effect | inhibition (INH) [5]: Not Active | inhibition (INH) [6]: Active | inhibition (INH) [7]: tde | inhibition (INH) [8]: Not Active | inhibition (INH) [9]: Dose-dependent effect

SMILES: COC(=O)CCOc1no[n+]([O-])c1S(=O)(=O)c1ccccc1
inhibition (INH) [10]: Not Active | inhibition (INH) [6]: Not Active | inhibition (INH) [11]: Active | inhibition (INH) [12]: Active

SMILES: O=C(O)CCOc1no[n+]([O-])c1S(=O)(=O)c1ccccc1
inhibition (INH) [10]: Not Active | inhibition (INH) [6]: Not Active | inhibition (INH) [11]: Active | inhibition (INH) [12]: Active

SMILES: COc1cccc2c1C(=O)c1c(O)c3c(c(O)c1C2=O)C[C@@](O)(C(=O)CO)C[C@@H]3O[C@H]1C[C@H](N)[C@H](O)[C@H](C)O1 [DOXORUBICIN]
inhibition (INH) [2]: Not Active | Activity (HT-29 [13]): inactive | inhibition (INH) [14]: Not Active | inhibition (INH) [15]: Active | inhibition (INH) [16]: Not Active

Second part, led by results:

inhibition (INH) [6]: Not Active
SMILES: COC(=O)c1ccc(CC(CO[N+](=O)[O-])O[N+](=O)[O-])cc1 (stereo not drawn)

inhibition (INH) [2]: Active | inhibition (INH) [5]: Not Active | inhibition (INH) [6]: Active | inhibition (INH) [7]: tde | inhibition (INH) [8]: Not Active | inhibition (INH) [9]: Dose-dependent effect
SMILES: COc1cccc2c1C(=O)c1c(O)c3c(c(O)c1C2=O)C[C@@](O)(C(=O)COC(=O)c1ccc(CC(CO[N+](=O)[O-])O[N+](=O)[O-])cc1)C[C@@H]3O[C@H]1C[C@H](N)[C@H](O)[C@H](C)O1.Cl (stereo partly drawn)
inhibition (HT-29 [1]): inactive | Activity (HT-29 [3]): tde | Activity (HT-29 [4]): Dose-dependent effect

inhibition (INH) [6]: Not Active
SMILES: O=C(O)c1ccc(CC(CO[N+](=O)[O-])O[N+](=O)[O-])cc1 (stereo not drawn)
